Test results published in ChEMBL document CHEMBL3286354, “9- and 11-Substituted 4-azapaullones are potent and selective inhibitors of African trypanosoma” (Eur J Med Chem, 2014).

Experiments:
[1] = test system: Trypanosoma brucei brucei; assay: Antitrypanosomal activity against Trypanosoma brucei brucei 427 assessed as viability at 5 uM after 24 hrs by Flow cytometry relative to control; format: functional
In short: (§1)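 Single-concentration primary screen on infective T. b. brucei 427, seeded at 5×10^5 cells/mL in HMI-9/10% FBS, 37 °C, 5% CO2, for 24 h. Live cells were counted by flow cytometry with propidium iodide gating over a fixed 60 s acquisition. % viability is relative to the DMSO proliferation control. Triplicates; error as 2 SD.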

[2] = Toxicity in mouse macrophages at 12 uM after 24 hrs by xCELLingence assay relative to control; format: cell-based; settings: macrophage
In short: (§2)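 Mouse bone marrow-derived macrophages were seeded at 7.5×10^4 per well in DMEM with 2 mM L-glutamine and 10% heat-inactivated FCS for 24 h. They were then exposed for 24 h to each compound at its highest soluble concentration. Impedance (cell index) was read every 30 min. % toxicity = 100 − (cell index compound / cell index medium × 100).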

[3] = target: T1, Trypanothione synthetase (Trypanosoma brucei brucei) (UniProt Q86MC2); assay: Inhibition of Trypanosoma brucei brucei trypanothione synthetase assessed as residual activity at 30 uM after 15 mins incubation by Biomol Green phosphate release absorbance assay
T1 sequence (whole entry): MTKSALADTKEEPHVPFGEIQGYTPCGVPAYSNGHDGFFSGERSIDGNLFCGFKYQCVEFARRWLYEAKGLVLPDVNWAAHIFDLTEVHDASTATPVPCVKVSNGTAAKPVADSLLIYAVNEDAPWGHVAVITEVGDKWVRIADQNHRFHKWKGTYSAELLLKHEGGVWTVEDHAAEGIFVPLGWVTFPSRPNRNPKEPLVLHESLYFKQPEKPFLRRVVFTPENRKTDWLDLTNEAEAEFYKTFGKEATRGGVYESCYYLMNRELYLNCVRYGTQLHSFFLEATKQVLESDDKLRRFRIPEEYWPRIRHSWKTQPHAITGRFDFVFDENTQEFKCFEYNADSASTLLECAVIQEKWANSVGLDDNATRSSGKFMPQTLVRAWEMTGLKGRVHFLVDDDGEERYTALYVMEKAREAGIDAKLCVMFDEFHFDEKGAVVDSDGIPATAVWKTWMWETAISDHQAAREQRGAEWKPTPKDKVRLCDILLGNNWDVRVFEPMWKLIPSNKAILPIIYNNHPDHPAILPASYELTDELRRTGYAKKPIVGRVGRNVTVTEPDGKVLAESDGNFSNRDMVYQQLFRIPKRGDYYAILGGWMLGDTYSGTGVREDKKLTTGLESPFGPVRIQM

[4] = Toxicity in mouse macrophages at 26 uM after 24 hrs by xCELLingence assay relative to control; format: cell-based; settings: macrophage; in short: as §2
[5] = test system: Trypanosoma brucei brucei; assay: Antitrypanosomal activity against Trypanosoma brucei brucei 427 assessed as viability after 24 hrs by Flow cytometry; format: functional, organism-based; settings: Trypanosoma brucei, 427, 24 h
In short: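 Infective bloodstream T. b. brucei 427 (cell line 449 carrying a redox biosensor) in HMI-9 with 10% FBS at 37 °C, 5% CO2. Cells were seeded at 5×10^5 cells/mL with two-fold serial dilutions from DMSO stocks and incubated 24 h. Viability was by propidium iodide exclusion flow cytometry. EC50 came from a sigmoidal Boltzmann fit or non-linear extrapolation, with error as 2 SD.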

[6] = Toxicity in mouse macrophages at 58 uM after 24 hrs by xCELLingence assay relative to control; format: cell-based; settings: macrophage; in short: as §2
[7] = Inhibition of starfish CDK1/cyclinB using histone H1 substrate
[8] = target: Glycogen synthase kinase-3 (Sus scrofa, UniProt B2LUN4+I6LNT8); assay: Inhibition of pig brain GSK-3alpha/beta using GS-1 peptide substrate
In short: (§3)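 Radiometric kinase assays in buffer A (10 mM MgCl2, 1 mM EGTA, 1 mM DTT, 25 mM Tris-HCl pH 7.5, heparin) or buffer B, with ATP, 30 min at 30 °C. Products were captured on P81 phosphocellulose, washed in 1% phosphoric acid and scintillation counted. Activity is % of the uninhibited control. Substrates: histone H1 for CDK2/CDK5 (BSA added for CDK5), CDK7/9-Tide for CDK9, RS peptide for DYRK1A/CLK1, GS-1 for GSK-3, CKS peptide for CK1.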

[9] = target: Cyclin-dependent kinase 2/cyclin E1 (Homo sapiens, UniProt P24941); assay: Inhibition of human recombinant CDK2/cyclin E; format: protein-complex assay; in short: as §3
[10] = target: CDK9/cyclin T1 (Homo sapiens, UniProt P50750); assay: Inhibition of human recombinant CDK9/cyclin T; format: protein-complex assay; in short: as §3
Chain of CDK9/cyclin T1 (O60563 whole entry): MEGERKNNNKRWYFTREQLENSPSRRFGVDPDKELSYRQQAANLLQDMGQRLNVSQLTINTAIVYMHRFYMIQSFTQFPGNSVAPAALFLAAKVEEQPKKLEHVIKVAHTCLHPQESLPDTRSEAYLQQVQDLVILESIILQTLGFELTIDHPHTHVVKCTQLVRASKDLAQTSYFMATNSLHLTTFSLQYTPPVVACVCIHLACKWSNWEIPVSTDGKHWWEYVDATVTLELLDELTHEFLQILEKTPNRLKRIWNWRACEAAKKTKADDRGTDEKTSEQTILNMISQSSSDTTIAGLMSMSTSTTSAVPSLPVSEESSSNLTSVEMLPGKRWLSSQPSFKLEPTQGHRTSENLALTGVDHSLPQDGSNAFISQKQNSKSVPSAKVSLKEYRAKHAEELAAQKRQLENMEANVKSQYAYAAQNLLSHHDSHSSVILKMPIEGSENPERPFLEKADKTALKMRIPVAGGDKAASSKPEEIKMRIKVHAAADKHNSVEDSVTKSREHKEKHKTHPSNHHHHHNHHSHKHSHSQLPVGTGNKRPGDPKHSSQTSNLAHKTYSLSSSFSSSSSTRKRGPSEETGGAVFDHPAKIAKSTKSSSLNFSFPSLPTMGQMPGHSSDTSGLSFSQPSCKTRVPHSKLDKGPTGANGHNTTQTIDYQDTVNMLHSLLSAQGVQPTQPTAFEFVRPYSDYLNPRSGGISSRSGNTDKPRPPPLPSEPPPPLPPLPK
Chain of CDK9/cyclin T1 (P50750 whole entry): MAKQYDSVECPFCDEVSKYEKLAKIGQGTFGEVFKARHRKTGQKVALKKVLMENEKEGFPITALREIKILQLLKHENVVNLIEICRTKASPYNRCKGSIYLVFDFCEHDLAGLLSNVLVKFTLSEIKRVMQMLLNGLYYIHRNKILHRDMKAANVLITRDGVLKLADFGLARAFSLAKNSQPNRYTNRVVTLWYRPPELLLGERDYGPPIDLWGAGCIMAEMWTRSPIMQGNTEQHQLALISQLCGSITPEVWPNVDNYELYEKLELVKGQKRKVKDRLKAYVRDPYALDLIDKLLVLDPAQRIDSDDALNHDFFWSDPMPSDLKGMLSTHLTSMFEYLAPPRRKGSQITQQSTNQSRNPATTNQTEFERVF

[11] = target: Cyclin-dependent kinase 5/CDK5 activator 1 (Homo sapiens, UniProt Q00535); assay: Inhibition of human recombinant CDK5/p25; format: protein-complex assay; in short: as §3
Chain of Cyclin-dependent kinase 5/CDK5 activator 1 (Q00535 whole entry): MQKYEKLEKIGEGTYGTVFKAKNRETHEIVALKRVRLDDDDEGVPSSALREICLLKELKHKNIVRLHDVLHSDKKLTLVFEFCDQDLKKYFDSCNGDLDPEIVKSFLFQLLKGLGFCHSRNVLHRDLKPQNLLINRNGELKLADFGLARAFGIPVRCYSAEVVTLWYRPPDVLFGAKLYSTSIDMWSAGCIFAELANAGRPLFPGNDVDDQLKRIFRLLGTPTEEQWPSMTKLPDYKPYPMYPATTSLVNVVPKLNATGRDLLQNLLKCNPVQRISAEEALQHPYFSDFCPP
Chain of Cyclin-dependent kinase 5/CDK5 activator 1 (Q15078 whole entry, further chain): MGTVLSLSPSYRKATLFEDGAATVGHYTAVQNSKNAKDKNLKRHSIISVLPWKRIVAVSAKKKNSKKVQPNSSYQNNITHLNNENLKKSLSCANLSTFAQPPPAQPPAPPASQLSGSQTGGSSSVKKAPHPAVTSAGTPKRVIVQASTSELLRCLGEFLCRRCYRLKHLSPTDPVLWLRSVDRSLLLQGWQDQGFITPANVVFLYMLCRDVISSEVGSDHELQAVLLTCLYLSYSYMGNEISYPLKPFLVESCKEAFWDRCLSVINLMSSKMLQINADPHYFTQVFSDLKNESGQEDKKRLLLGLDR

[12] = Inhibition of pig brain CK1 delta/epsilon using CKS peptide substrate; parameters: species or system Sus scrofa; in short: as §3
[13] = target: Dual specificity protein kinase CLK1 (Mus musculus, UniProt P22518); assay: Inhibition of mouse recombinant CLK1; in short: as §3
Chain of Dual specificity protein kinase CLK1 (P22518 whole entry): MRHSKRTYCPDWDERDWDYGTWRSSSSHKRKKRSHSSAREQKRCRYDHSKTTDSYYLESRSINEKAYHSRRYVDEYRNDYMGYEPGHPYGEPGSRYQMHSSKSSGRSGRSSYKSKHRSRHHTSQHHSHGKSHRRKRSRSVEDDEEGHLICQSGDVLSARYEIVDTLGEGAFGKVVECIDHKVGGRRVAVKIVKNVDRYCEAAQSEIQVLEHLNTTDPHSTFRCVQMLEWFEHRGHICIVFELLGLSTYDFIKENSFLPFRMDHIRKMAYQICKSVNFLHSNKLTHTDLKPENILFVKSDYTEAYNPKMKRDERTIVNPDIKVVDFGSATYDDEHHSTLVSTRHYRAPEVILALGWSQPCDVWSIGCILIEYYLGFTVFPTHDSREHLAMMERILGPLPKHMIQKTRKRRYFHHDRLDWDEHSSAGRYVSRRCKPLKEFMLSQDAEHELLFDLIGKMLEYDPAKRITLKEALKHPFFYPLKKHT

[14] = target: Dual specificity tyrosine-phosphorylation-regulated kinase 1A (Homo sapiens, UniProt Q13627); assay: Inhibition of human recombinant DYRK1A; in short: as §3
[15] = Toxicity in mouse macrophages at 60 uM after 24 hrs by xCELLingence assay relative to control; format: cell-based; settings: macrophage; in short: as §2
[16] = Toxicity in mouse macrophages at 29 uM after 24 hrs by xCELLingence assay relative to control; format: cell-based; settings: macrophage; in short: as §2
[17] = Toxicity in mouse macrophages at 48 uM after 24 hrs by xCELLingence assay relative to control; format: cell-based; settings: macrophage; in short: as §2
[18] = Toxicity in mouse macrophages at 10 uM after 24 hrs by xCELLingence assay relative to control; format: cell-based; settings: macrophage; in short: as §2
[19] = test system: Trypanosoma brucei brucei; assay: Antitrypanosomal activity against Trypanosoma brucei brucei 427 assessed as viability at 30 uM after 24 hrs by Flow cytometry relative to control; format: functional; in short: as §1
[20] = Toxicity in mouse macrophages at 5 uM after 24 hrs by xCELLingence assay relative to control; format: cell-based; settings: macrophage; in short: as §2
[21] = Toxicity in mouse macrophages at 54 uM after 24 hrs by xCELLingence assay relative to control; format: cell-based; settings: macrophage; in short: as §2
[22] = Toxicity in mouse macrophages at 24 uM after 24 hrs by xCELLingence assay relative to control; format: cell-based; settings: macrophage; in short: as §2
[23] = Toxicity in mouse macrophages at 59 uM after 24 hrs by xCELLingence assay relative to control; format: cell-based; settings: macrophage; in short: as §2
[24] = Toxicity in mouse macrophages at 56 uM after 24 hrs by xCELLingence assay relative to control; format: cell-based; settings: macrophage; in short: as §2

Question: For `COc1ccc(C(=O)/C=C/c2ccc3[nH]c4c(c3c2)CC(=O)Nc2ncccc2-4)cc1`, which Activity [1] is on record?
Answer: The Activity was 44.5%.

Question: And the Activity [2]?
Answer: Its Activity is 20.3%.

Question: And the Activity [3]?
Answer: The Activity was 77.6%.

Question: Which Activity [1] does the source give for `O=C1Cc2c([nH]c3ccc(/C=C/C(=O)c4ccccc4)cc23)-c2cccnc2N1` here?
Answer: The Activity was 54%.

Question: What about the Activity [4] of the same molecule?
Answer: Its Activity is 7.6%.

Question: And the Activity [3]?
Answer: Its Activity is 61.9%.

Question: For `O=C(/C=C/c1ccc2[nH]c3c(c2c1)CC(=O)Nc1ncccc1-3)Nc1ccccc1`, which Activity [1] is on record?
Answer: Its Activity is under 10%.

Question: What about the EC50 [5] of the same molecule?
Answer: Its EC50 is 2500 nM.

Question: And the Activity [6]?
Answer: The Activity was under 0%.

Question: And the Activity [3]?
Answer: The Activity was 68.1%.

Question: Which Activity [1] does the source give for `O=C1Cc2c([nH]c3c(/C=C/C(=O)c4ccccc4)cccc23)-c2cccnc2N1` here?
Answer: The Activity was under 10%.

Question: What about the IC50 [7] of the same molecule?
Answer: The IC50 was over 10 µM.

Question: And the IC50 [8]?
Answer: Its IC50 is over 10 µM.

Question: And the EC50 [5]?
Answer: The EC50 was 180 nM.

Question: What about the IC50 [9] of the same molecule?
Answer: The IC50 was over 10 µM.

Question: What about the IC50 [10] of the same molecule?
Answer: The IC50 was over 10 µM.

Question: What about the IC50 [11] of the same molecule?
Answer: The IC50 was over 10 µM.

Question: And the Activity [4]?
Answer: Its Activity is 28.3%.

Question: What about the IC50 [12] of the same molecule?
Answer: The IC50 was over 10000 nM.

Question: What about the Activity [3] of the same molecule?
Answer: Its Activity is 91.1%.

Question: What about the IC50 [13] of the same molecule?
Answer: Its IC50 is over 10 µM.

Question: And the IC50 [14]?
Answer: The IC50 was over 10 µM.

Question: For `O=C(/C=C/c1cccc2c3c([nH]c12)-c1cccnc1NC(=O)C3)Nc1ccccc1`, which Activity [1] is on record?
Answer: Its Activity is under 10%.

Question: And the IC50 [7]?
Answer: Its IC50 is over 10 µM.

Question: And the IC50 [8]?
Answer: The IC50 was over 10 µM.

Question: And the EC50 [5]?
Answer: The EC50 was 120 nM.

Question: What about the IC50 [9] of the same molecule?
Answer: Its IC50 is over 10 µM.

Question: What about the Activity [15] of the same molecule?
Answer: The Activity was 74.7%.

Question: What about the IC50 [10] of the same molecule?
Answer: The IC50 was over 10 µM.

Question: And the IC50 [11]?
Answer: The IC50 was over 10 µM.

Question: And the IC50 [12]?
Answer: Its IC50 is 490 nM.

Question: What about the Activity [3] of the same molecule?
Answer: Its Activity is 94.6%.

Question: What about the IC50 [13] of the same molecule?
Answer: The IC50 was over 10 µM.

Question: And the IC50 [14]?
Answer: The IC50 was over 10 µM.

Question: For `O=C(/C=C/c1ccc2[nH]c3c(c2c1)CC(=O)Nc1ncccc1-3)NCc1ccccc1`, which Activity [1] is on record?
Answer: The Activity was 12.1%.

Question: And the Activity [16]?
Answer: The Activity was under 0%.

Question: What about the Activity [3] of the same molecule?
Answer: The Activity was 67.5%.

Question: For `O=C1Cc2c([nH]c3ccc(/C=C/C(=O)c4ccc(Cl)cc4)cc23)-c2cccnc2N1`, which Activity [1] is on record?
Answer: The Activity was 38.4%.

Question: And the Activity [17]?
Answer: The Activity was 4.73%.

Question: What about the Activity [3] of the same molecule?
Answer: The Activity was 79.8%.

Question: For `O=C1Cc2c([nH]c3ccc(I)cc23)-c2cccnc2N1`, which Activity [18] is on record?
Answer: The Activity was 12.3%.

Question: And the Activity [19]?
Answer: Its Activity is 72.1%.

Question: And the Activity [3]?
Answer: Its Activity is 96.7%.

Question: Which Activity [20] does the source give for `O=C1Cc2c([nH]c3c(I)cccc23)-c2cccnc2N1` here?
Answer: Its Activity is 4.4%.

Question: And the Activity [19]?
Answer: The Activity was 61.3%.

Question: What about the Activity [3] of the same molecule?
Answer: Its Activity is 112%.

Question: With `O=C1Cc2c([nH]c3ccc(/C=C/C(=O)c4ccco4)cc23)-c2cccnc2N1` as the molecule, how does the Activity [21] read?
Answer: The Activity was 17.6%.

Question: And the Activity [19]?
Answer: The Activity was 21.9%.

Question: And the Activity [3]?
Answer: Its Activity is 90.2%.

Question: For `O=C1Cc2c([nH]c3c(/C=C/C(=O)c4ccc(Cl)cc4)cccc23)-c2cccnc2N1`, which Activity [1] is on record?
Answer: The Activity was 74.6%.

Question: And the Activity [2]?
Answer: Its Activity is 9.2%.

Question: What about the Activity [3] of the same molecule?
Answer: The Activity was 73.2%.

Question: What does the source list for `COc1ccc(C(=O)/C=C/c2cccc3c4c([nH]c23)-c2cccnc2NC(=O)C4)cc1`?
Answer: Activity [17]: 16.5%; Activity [19]: 79.9%; Activity [3]: 80.4%

Question: Which Activity [1] does the source give for `O=C(/C=C/c1cccc2c3c([nH]c12)-c1cccnc1NC(=O)C3)NCc1ccccc1` here?
Answer: Its Activity is under 10%.

Question: What about the EC50 [5] of the same molecule?
Answer: The EC50 was 450 nM.

Question: And the Activity [3]?
Answer: The Activity was 81.8%.

Question: What about the Activity [22] of the same molecule?
Answer: The Activity was 4.16%.

Question: Which Activity [23] does the source give for `CCN(CC)C(=O)/C=C/c1ccc2[nH]c3c(c2c1)CC(=O)Nc1ncccc1-3` here?
Answer: The Activity was under 0%.

Question: And the Activity [19]?
Answer: Its Activity is 22.1%.

Question: What about the Activity [3] of the same molecule?
Answer: The Activity was 91.5%.

Question: For `CCN(CC)C(=O)/C=C/c1cccc2c3c([nH]c12)-c1cccnc1NC(=O)C3`, which Activity [19] is on record?
Answer: Its Activity is 81.6%.

Question: What about the Activity [24] of the same molecule?
Answer: Its Activity is under 0%.

Question: And the Activity [3]?
Answer: Its Activity is 102%.
